Results of several laboratories.
Each line is one published result; the experiments were not run side by side.
Target: Ribosomal protein S6 kinase beta-1 (RPS6KB1, Homo sapiens, UniProt P23443)

Structure (SMILES) | assay | setting | remaining binding [%]
CCC(=N\O)/C(C)=C/c1ccc(F)cc1 | cell-free assay, competition with immobilised ligand | 1 µM | 66
O=C(c1ccc(Nc2ncc(Cl)c(-c3ccc(Cl)s3)n2)cc1)N1CCC(N2CCCC2)CC1 | binding, competition with immobilised ligand | 1 µM | 21
CCCOc1ccc([C@H]2[C@H](C(=O)O)[C@@H](c3ccc4c(c3)OCO4)CN2CC(=O)Nc2c(CC)cccc2CC)cc1 | cell-free assay, competition with immobilised ligand | 1 µM | 76
C=CC(=O)N1CCC(C(=O)NCC(=O)N2CCN(c3nc(-c4cnc(N)nc4C(F)F)nc(N4CCOCC4)n3)CC2)CC1 | binding, competition with immobilised ligand | 1 µM | 56
CNC(=O)[C@@H]1CC[C@@H](n2c(-c3ccc4cnccc4c3)nc3ccc(C(=O)NCc4cccc(C(N)=O)c4)cc32)C1 | binding, competition with immobilised ligand | 1 µM | 87
O=C(NCCCN1CCOCC1)c1ccc(Nc2nccc(-c3cc4ccccc4s3)n2)cc1 | binding, competition with immobilised ligand | 1 µM | 92
CC1CCCN1c1nccc(-c2cnn3ncccc23)n1 (stereo not drawn) | binding | 1 µM | 100
CNC(=O)c1ccc(Nc2ncc(C(F)(F)F)c(NCc3nccnc3N(C)S(C)(=O)=O)n2)cc1 | cell-free assay, competition with immobilised ligand | 0.1 µM | 96
F[C@@H]1CCN(c2nccc(-c3cnn4ncccc34)n2)C1 | binding | 1 µM | 100
O=C(NC[C@@H]1[C@H]2CN(C(=O)OCc3cc(C(F)(F)F)cc(C(F)(F)F)c3)C[C@@H]12)c1ccc2[nH]nnc2c1 | cell-free assay, competition with immobilised ligand | 1 µM | 86
CN(CCCC(F)(F)F)c1nccc(-c2cnn3ncccc23)n1 | binding | 1 µM | 100
Cc1cnc(Nc2ccc(C(=O)N3CCC(N4CCCC4)CC3)cc2)nc1-c1cc2ccccc2s1 | binding, competition with immobilised ligand | 1 µM | 36
COc1cnc(Nc2cccc(S(N)(=O)=O)c2)nc1N1CCN(c2ccccc2)C(=O)C1 | binding, competition with immobilised ligand | 1 µM | 71
C[C@@H](c1ccc(-n2cnc3c(N)ncnc32)cc1)N1CCc2nn(C)c(Cc3ccccc3)c2C1=O | binding, competition with immobilised ligand | 0.1 µM | 67
O=C(Nc1c[nH]nc1C(=O)NC1CCNCC1)c1cc(F)cc(F)c1 | binding, competition with immobilised ligand | 1 µM | 99
N[C@H]1CCN(c2nccc(-c3cnn4ncccc34)n2)C1 | binding | 1 µM | 100
O=C(O)c1cc(-c2ccc(C3CCNCC3)cc2)c2ccc(-c3ccc(C(F)(F)F)cc3)cc2c1 | cell-free assay, competition with immobilised ligand | 1 µM | 100
CN(C)c1ncc(F)c(-c2cnn3ncccc23)n1 | binding | 1 µM | 78
Nc1ncc2c(n1)-c1c([nH]c3ccc(C#CC4CC4)cc13)CCCC2 | binding, competition with immobilised ligand | 1 µM | 72
Cc1c(C(=O)O)cc(-c2ccc(C3CCNCC3)cc2)c2ccc(-c3ccc(C(F)(F)F)cc3)cc12 | binding, competition with immobilised ligand | 1 µM | 100
C[C@@H]1CCN(c2nccc(-c3cnn4ncccc34)n2)C1 | binding | 1 µM | 87
